Most compounds without a hit are left out; they make up all but 3.7% or so of the library.
UPR XBP1 act = activators of adaptive arm of unfolded protein response (XBP1) | CHO-XBP1 luciferase reporter, IRE1-XBP1 UPR activation, luminescence; percent of tunicamycin response, DMSO as zero | actives 0.33% (n = 330,000) | activation, % at 20 µM;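 active = versus positive control, 20 µM dose yields 30% or more activation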;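 note: 100% = tunicamycin at 10 µg/mL and 0% = DMSO only wells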
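Material: CHO-XBP1 cells stably carrying IRE1-XBP1-driven luciferase reporter / Amount: 1000 cells per well / Compound: 20 µM, 1% DMSO / Times: 6 h treatment, 37 °C / Detection: luciferase luminescence / Measure: % activation of reporter signal versus tunicamycin and DMSO controls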
Dynein transport = blocks dynein driven cargo transport along microtubules | 3617.4 mouse cells, GR-EGFP nuclear translocation imaging; test concentration mostly 20 µM; stimulated with dexamethasone, 1 µM; stronger effect = lower value | z-score, hits read low | actives 0.47% (n = 220,000);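 active = plate z-score of nuclear minus cytoplasmic receptor signal below a set negative limit, without overly bright fluorescence or cell loss, cut at about -3.5 in these data, passing the limit was not always enough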;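 note: z-score of nuclear minus cytoplasmic ring GR-EGFP intensity difference per well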
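Buffer or medium: Induction medium lacking tetracycline, stripped serum | Also added: Dexamethasone agonist, 1.0 µM final, for 30 min | Timing: 48 h induction, 1 h compound, 30 min dex at 37 °C | Detection: Formaldehyde fixation, Hoechst nuclear stain, 10x automated fluorescence imaging | Measure: Nuclear versus cytoplasmic GR-EGFP signal, averaged per well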
Mdm2-MdmX inh = disrupts the human Mdm2-MdmX interaction. AID 485346. O15151+Q00987. inhibition, % at 8 µM. actives 3% (n = 330,000). SaOS-2 split-luciferase Mdm2/MdmX complementation, luminescence;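 active = inhibition of at least 50% at 8 µM in the primary screen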
Target sequence (O15151 whole entry, looked up): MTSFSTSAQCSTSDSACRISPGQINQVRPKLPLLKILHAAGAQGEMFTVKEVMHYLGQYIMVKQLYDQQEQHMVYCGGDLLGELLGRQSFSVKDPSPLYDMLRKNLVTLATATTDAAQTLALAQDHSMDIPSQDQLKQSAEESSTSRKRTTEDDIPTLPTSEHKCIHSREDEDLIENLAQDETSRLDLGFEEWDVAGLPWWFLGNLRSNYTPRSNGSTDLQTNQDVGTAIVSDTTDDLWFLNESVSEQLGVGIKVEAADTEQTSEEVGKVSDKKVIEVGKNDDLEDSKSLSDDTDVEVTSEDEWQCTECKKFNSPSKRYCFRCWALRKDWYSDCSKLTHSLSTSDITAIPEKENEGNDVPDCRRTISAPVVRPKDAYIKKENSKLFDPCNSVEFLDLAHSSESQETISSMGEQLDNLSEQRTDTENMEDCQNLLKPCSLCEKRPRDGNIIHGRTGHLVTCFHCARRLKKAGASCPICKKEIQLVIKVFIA
Target sequence (Q00987 whole entry, looked up): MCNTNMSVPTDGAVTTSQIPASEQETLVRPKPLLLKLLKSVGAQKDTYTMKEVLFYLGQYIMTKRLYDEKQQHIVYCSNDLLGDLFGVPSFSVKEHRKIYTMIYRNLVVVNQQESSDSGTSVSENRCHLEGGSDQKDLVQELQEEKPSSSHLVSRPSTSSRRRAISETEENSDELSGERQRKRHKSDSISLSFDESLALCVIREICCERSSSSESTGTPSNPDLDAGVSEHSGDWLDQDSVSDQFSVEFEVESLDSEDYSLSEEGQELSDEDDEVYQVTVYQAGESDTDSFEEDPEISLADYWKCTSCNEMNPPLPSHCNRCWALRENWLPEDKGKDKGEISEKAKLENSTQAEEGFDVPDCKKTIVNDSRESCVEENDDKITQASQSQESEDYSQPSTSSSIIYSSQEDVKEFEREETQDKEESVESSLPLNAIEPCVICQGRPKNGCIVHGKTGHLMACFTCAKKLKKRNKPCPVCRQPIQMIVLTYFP
UPR CHOP act = activators of apoptotic arm of unfolded protein response (CHOP); CHO-CHOP luciferase reporter, UPR activation, luminescence; percent of tunicamycin response over DMSO baseline; AID 449763; actives 0.34% (n = 330,000); activation, % at 10 µM;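 active = at 10 µM dose, activation of 40% or more, normalized to positive control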;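 note: 100% = tunicamycin at 10 µg/mL and 0% = DMSO alone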
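Test system: CHO CHOP reporter cells. Input: 500 CHO-CHOP cells per well. Medium: F12 with 10% FBS. Technique: luciferase luminescence. Measure: percent activation relative to tunicamycin control. Dosing: 10 µM compound, 0.5% DMSO. Timing: 16-18 h cell attachment, then 6 h compound exposure, 37 °C.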
MDM2 E3 inh = inhibitors of human Mdm2 E3 ubiquitin ligase. signal enhancement, % at 5 µM. AID 1230. cell-based MDM2 ubiquitination luciferase reporter, 2 h; 0 = plate control, 100 = twice control, blank-subtracted. Q00987. actives 0.11% (n = 210,000);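 active = signal enhancement of 30% or more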;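 note: luminescence tracks abundance of the self-degrading MDM2-luciferase fusion protein; higher signal means inhibition of MDM2 E3 ligase activity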
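Buffer or medium: Cells held in DMEM | Assay system: Stable mammalian line carrying autodegrading MDM2–luciferase fusion reporter | Quantity: 2000 cells/well | Times: 4 h settle plus 2 h compound, 37 °C | Doses: One concentration, 5 µM, with 0.2% DMSO | Technique: Luminescence with SteadyLite reagent, 15 min at room temperature | Benchmarks: Plate controls and plate blanks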
Beta2AR agonist = activates human beta-2 adrenergic receptor causing internalization; P07550; Am2.2-beta2AR cells, FAP receptor internalization, flow cytometry; response, % (no concentration beside the values); actives 0.43% (n = 340,000); AID 504454;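 active = response above a set limit, near 3 SD of response in nonfluorescent compounds, cut at about 42% in these data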
Mdm2 MdmX conf = confirmation of human Mdm2/MdmX interaction inhibitors; shares compounds with Mdm2-MdmX inh; Mdm2-MdmX binding, luminescent assay; actives 55% (n = 10,000); inhibition, % at 8 µM; AID 489028; in the data active = inhibition above about 40%
FLuc counter = inhibits full-length luciferase, flagging false Mdm2/MdmX hits. shares compounds with Mdm2-MdmX inh. SaOS-2 full-length luciferase counterscreen, luminescence. inhibition, % at 8 µM. actives 77% (n = 6,200). AID 504607;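 active = mean inhibition at 8 µM reaching about 37%, which flags the compound as non-specific, limit read from the data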;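 note: p53-null SaOS-2 cells with luciferase driven by a doxycycline-inducible promoter; compound on cells about two nights before reading with doxycycline added after day one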
Active calls of the source: *.

Screening CN1c2ccccc2C(C)(C)C12C=Nc1c(cc(N3CCOCC3)c3ccccc13)O2 (centres undefined) returned UPR XBP1 act -2, Dynein transport -0.53, Mdm2-MdmX inh 59*, UPR CHOP act 0, MDM2 E3 inh -13, Beta2AR agonist 7 and Mdm2 MdmX conf 14.
O=C1CCC(=O)N1CCC(c1ccc(F)cc1)c1ccco1 (centres undefined) was read as UPR XBP1 act 2, Dynein transport -2.2, Mdm2-MdmX inh -1, UPR CHOP act 2, MDM2 E3 inh -8 and Beta2AR agonist 11.
For CN(C)CC/C=C1/c2ccc(F)cc2Sc2ccc(Cl)cc21 the results were UPR XBP1 act 2, Mdm2-MdmX inh 30, UPR CHOP act 2 and Beta2AR agonist 8.
COc1cccc(-c2sc3ccc(OC)cc3c2-c2ccc(O)cc2)c1 was read as UPR XBP1 act -2, Mdm2-MdmX inh 15, UPR CHOP act 2 and Beta2AR agonist -5.
For Cc1ccc(C(=O)c2oc3ccccc3c2NC(=O)c2cc(-c3cc(C)ccc3O)n[nH]2)cc1 the results were UPR XBP1 act 60*, Dynein transport 0.99, Mdm2-MdmX inh 78*, UPR CHOP act 10, Beta2AR agonist 2, Mdm2 MdmX conf 32 and FLuc counter 72*.
`Clc1ccc2ncc(-c3nnnn3-c3ccccc3)c(-c3ccccc3)c2c1` gave UPR XBP1 act 2, Dynein transport -0.013, Mdm2-MdmX inh 56*, UPR CHOP act -1, MDM2 E3 inh -14, Beta2AR agonist 15, Mdm2 MdmX conf 39 and FLuc counter 43*.
Screening COc1ccc2nc(C)cc(Nc3ccccc3O)c2c1 returned UPR XBP1 act -3, Dynein transport 2.2, Mdm2-MdmX inh 13, UPR CHOP act -1, MDM2 E3 inh -25 and Beta2AR agonist 4.
`CC(=O)C1=NN(c2ccc(Cl)cc2)C(c2ccc3c(c2)OCO3)N(C(C)=O)N1C` (centres undefined) gave UPR XBP1 act 0, Dynein transport -0.29, Mdm2-MdmX inh 25, UPR CHOP act 0, MDM2 E3 inh -8 and Beta2AR agonist 0.
For Oc1[nH]c2c(Cl)cc(Cl)cc2c1N=NC(=S)NCC1CCCO1 (centres undefined) the results were UPR XBP1 act 0, Dynein transport 0.63, Mdm2-MdmX inh 98*, UPR CHOP act 19, MDM2 E3 inh -13, Beta2AR agonist 6, Mdm2 MdmX conf 45* and FLuc counter 50*.
For COCC(C)n1c(SCc2cc(=O)n3cc(C)ccc3n2)nc2ccccc2c1=O (centres undefined) the results were UPR XBP1 act 10, Dynein transport 1.6, Mdm2-MdmX inh 51*, UPR CHOP act 0, MDM2 E3 inh -1, Beta2AR agonist -16 and Mdm2 MdmX conf 10.
For O=S1(=O)CCC(NC(=S)N2CCOCC2)C1 (centres undefined) the results were UPR XBP1 act 3, Dynein transport -0.18, Mdm2-MdmX inh 0, UPR CHOP act 1, MDM2 E3 inh 7 and Beta2AR agonist 11.
Cc1cc(=O)oc2cc(OCC(=O)c3ccc4c(c3)NC(=O)CO4)ccc12 was read as UPR XBP1 act -2, Dynein transport -1.8, Mdm2-MdmX inh 65*, UPR CHOP act 2, MDM2 E3 inh 3, Beta2AR agonist 42, Mdm2 MdmX conf 54* and FLuc counter 109*.
Screening CCN1CCN(c2cc(-c3ccccc3)nc3cc(-c4cccc(F)c4)nn23)CC1 returned UPR XBP1 act -1, Dynein transport 0.12, Mdm2-MdmX inh 68*, UPR CHOP act -1, MDM2 E3 inh -5, Beta2AR agonist 22 and Mdm2 MdmX conf 3.
Screening COC(=O)C1=C(C)NC(C)=C(C(=O)OC)C1c1ccccc1[N+](=O)[O-] returned UPR XBP1 act -8, Dynein transport -1.1, Mdm2-MdmX inh 97*, UPR CHOP act 3, Beta2AR agonist 7, Mdm2 MdmX conf 53* and FLuc counter 28.
`C=CCc1ccc(OCc2ccc(C(=O)Nc3ccc(NC(C)=O)cc3)o2)c(OC)c1` gave UPR XBP1 act -3, Mdm2-MdmX inh -29, UPR CHOP act 0 and Beta2AR agonist -15.
`O=C(Nc1cnn(C23CC4CC(CC(C4)C2)C3)c1)c1cnn2c(C(F)(F)F)cc(-c3ccco3)nc12` gave UPR XBP1 act 11, Dynein transport 2.1, Mdm2-MdmX inh 58*, UPR CHOP act 10, MDM2 E3 inh -13, Beta2AR agonist 37 and Mdm2 MdmX conf 17.
For CC[C@H](C)[C@H]1O[C@]2(CC[C@@H]1C)C[C@@H]1C[C@@H](CC=C(C)[C@@H](O[C@H]3C[C@H](OC)[C@@H](O[C@H]4C[C@H](OC)[C@@H](O)[C@H](C)O4)[C@H](C)O3)[C@@H](C)C=CC=C3CO[C@@H]4[C@H](O)C(C)=C[C@@H](C(=O)O1)[C@]34O)O2 the results were UPR XBP1 act 64*, Mdm2-MdmX inh 100*, UPR CHOP act 39, Beta2AR agonist 32 and Mdm2 MdmX conf 23.
`Nc1nc(=O)n(C2CC(O)C(CO)O2)cc1F` (centres undefined) gave Beta2AR agonist -7.
CC(C)[C@@]1(c2ccc(Cl)cc2)ON(c2ccccc2C(F)(F)F)C1=O was read as UPR XBP1 act 0, Mdm2-MdmX inh 75*, UPR CHOP act 2, Mdm2 MdmX conf 44* and FLuc counter 50*.
Screening Cc1ccc(C)c(OCc2cc(C(=O)N3CCN(c4ccccc4C)CC3C)no2)c1 (centres undefined) returned UPR XBP1 act -4, Mdm2-MdmX inh 16, UPR CHOP act 6 and Beta2AR agonist -5.
For c1ccc(Cn2ncc3c(Nc4ccccc4)ncnc32)cc1 the results were UPR XBP1 act 0, Dynein transport -0.98, Mdm2-MdmX inh 6, UPR CHOP act 1 and Beta2AR agonist -3.
Cc1cnn(-c2cc(N/N=C/c3ccccc3Cl)ncn2)c1 was read as UPR XBP1 act -1, Dynein transport -0.4, Mdm2-MdmX inh 63*, UPR CHOP act 2, MDM2 E3 inh -9, Beta2AR agonist 8 and Mdm2 MdmX conf -2.

Assay outcomes deposited in PubChem BioAssay by several laboratories.
